Assay results taken from ChEMBL document CHEMBL2046427, “Nonhematotoxic naphthalene diimide modified by polyamine: synthesis and biological evaluation” (J Med Chem, 2012).
The source made the active and inactive calls. The rule behind the calls is not given here.

Legend:
Mus musculus [1] = assay: Toxicity in mouse H22 cells bearing Kunming mouse assessed as decrease in platelet number at 5 mg/kg, iv administered for 7 days measured on day 8 relative to vehicle treated control; format: organism-based; design: dose 5 mg/kg, route intravenous; settings: in vivo, 168 h
How it was run: (§1)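 Tumour-bearing mice (10 per group) dosed iv for 7 consecutive days; killed on day 8. Blood and bone marrow collected; platelet, RBC, WBC and bone marrow cell counts determined with a Coulter counter. Mean SD versus saline control; Student's t test or ANOVA with q test.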

Mus musculus [2] = assay: Toxicity in mouse H22 cells bearing Kunming mouse assessed as decrease in white blood cells number at 5 mg/kg, iv administered for 7 days measured on day 8 relative to vehicle treated control; format: organism-based; design: dose 5 mg/kg, route intravenous; settings: in vivo, 168 h; how it was run: as §1
H22 [3] = assay: Antimetastatic activity against mouse H22 cells xenografted in Kunming mouse assessed as decrease in lung metastases nodus number at 5 mg/kg, iv administered on day 11 post-tumor injection for 7 days measured on day 18 by hematoxylin and eosin staining relative to vehicle treated control; format: functional, organism-based; design: dose 5 mg/kg
Mus musculus [4] = assay: Toxicity in mouse H22 cells bearing Kunming mouse assessed as change in spleen index number at 5 mg/kg, iv administered for 7 days measured on day 8 relative to vehicle treated control; format: organism-based; design: dose 5 mg/kg, route intravenous; settings: in vivo, 168 h
How it was run: (§2)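 Tumour-bearing mice (10 per group) dosed iv for 7 consecutive days, killed on day 8; spleen and thymus removed and weighed. Organ index (%) = (organ weight/body weight) × 100, compared with saline-treated controls.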

Mus musculus [5] = assay: Toxicity in mouse H22 cells bearing Kunming mouse assessed pathological changes in heart at 5 mg/kg, iv administered for 7 days measured on day 8 by hematoxylin and eosin staining relative to vehicle treated control; format: organism-based; design: dose 5 mg/kg, route intravenous; settings: in vivo, 168 h
How it was run: (§3)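 Tumour-bearing mice dosed iv for 7 consecutive days, killed on day 8; heart, liver, kidney, brain, lung and spleen removed, fixed in 10% formaldehyde 24 h, paraffin-embedded, sectioned and H&E stained for histopathological change versus saline controls.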

Mus musculus [6] = assay: Toxicity in mouse H22 cells bearing Kunming mouse assessed pathological changes in spleen at 5 mg/kg, iv administered for 7 days measured on day 8 by hematoxylin and eosin staining relative to vehicle treated control; format: organism-based; design: dose 5 mg/kg, route intravenous; settings: in vivo, 168 h; how it was run: as §3
HepG2 [7] = assay: Cytotoxicity against human HepG2 cells assessed as mitochondrial permeability augmentation after 48 hrs by fluorescence-based high-content screening assay; format: functional, cell-based
How it was run: (§4)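 HepG2 seeded 5 × 10³/well; after 12 h treated at 1, 5, 10, 15 and 30 μM for 48 h. Multiparameter cytotoxicity kit staining imaged by high-content screening: Hoechst 33342 for nuclear morphology, permeability dye (green nuclei) for membrane integrity, mitochondrial potential dye, and a weak-base dye for lysosomal mass/pH.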

HepG2 [8] = assay: Cytotoxicity against human HepG2 cells assessed as decrease in mitochondrial membrane potential after 48 hrs by fluorescence-based high-content screening assay; format: functional, cell-based; how it was run: as §4
Mus musculus [9] = assay: Toxicity in mouse H22 cells bearing Kunming mouse assessed pathological changes in lung at 5 mg/kg, iv administered for 7 days measured on day 8 by hematoxylin and eosin staining relative to vehicle treated control; format: organism-based; design: dose 5 mg/kg, route intravenous; settings: in vivo, 168 h; how it was run: as §3
Mus musculus [10] = assay: Toxicity in mouse H22 cells bearing Kunming mouse assessed as change in thymus index number at 5 mg/kg, iv administered for 7 days measured on day 8 relative to vehicle treated control; format: organism-based; design: dose 5 mg/kg, route intravenous; settings: in vivo, 168 h; how it was run: as §2
Mus musculus [11] = assay: Toxicity in mouse H22 cells bearing Kunming mouse assessed as weight loss at 5 mg/kg, iv administered for 7 days measured on day 8 relative to vehicle treated control; format: organism-based; design: dose 5 mg/kg, route intravenous; settings: in vivo, 168 h
How it was run: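 Body weight monitored in tumour-bearing mice during 7 consecutive days of iv dosing (10 per group), as a sign of dose-limiting toxicity versus saline-treated controls; mice killed on day 8.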

Mus musculus [12] = assay: Toxicity in mouse H22 cells bearing Kunming mouse assessed pathological changes in brain at 5 mg/kg, iv administered for 7 days measured on day 8 by hematoxylin and eosin staining relative to vehicle treated control; format: organism-based; design: dose 5 mg/kg, route intravenous; settings: in vivo, 168 h; how it was run: as §3
Mus musculus [13] = assay: Toxicity in mouse H22 cells bearing Kunming mouse assessed as decrease in red blood cells number at 5 mg/kg, iv administered for 7 days measured on day 8 relative to vehicle treated control; format: organism-based; design: dose 5 mg/kg, route intravenous; settings: in vivo, 168 h; how it was run: as §1
Mus musculus [14] = assay: Hematotoxicity in mouse H22 cells bearing Kunming mouse assessed as decrease in bone marrow cell numbers at 5 mg/kg, iv administered for 7 days measured on day 8 relative to vehicle treated control; format: organism-based; design: dose 5 mg/kg, route intravenous; settings: in vivo, 168 h; how it was run: as §1
HCT-116 = assay: Cytotoxicity against human HCT116 cells after 48 hrs by MTT assay; format: functional, cell-based; settings: HCT-116, 48 h
How it was run: (§5)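 MTT conversion assay at 37 °C, 5% CO₂. […] Inhibition relative to untreated cells as 100%; IC50 by linear regression, mean of three independent experiments.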

H22 [15] = assay: Antitumor activity against mouse H22 cells xenografted in Kunming mouse assessed as median survival time at 5 […], iv administered 24 hrs post-tumor injection for 7 days (reference value: 12.7 +/- 2.5 days); format: functional
How it was run: (§6)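 Kunming mice bearing H22 cells; iv (caudal vein) dosing or physiologic saline control started 24 h after inoculation and given for 7 consecutive days. Median survival time recorded per group; activity judged as increase in lifespan versus saline control.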

H22 [16] = assay: Antitumor activity against mouse H22 cells xenografted in Kunming mouse assessed as decrease in cell survival at 5 mg/kg, iv administered on day 8 post-tumor injection for 7 days measured on day 16 relative to vehicle treated control; format: functional, organism-based; design: dose 5 mg/kg
K562 = assay: Cytotoxicity against human K562 cells after 48 hrs by MTT assay; format: functional, cell-based; settings: K562, 48 h; how it was run: as §5
HepG2 [17] = assay: Cytotoxicity against human HepG2 cells assessed as acruement in lysosomal mass/pH after 48 hrs by fluorescence-based high-content screening assay; format: functional, cell-based; how it was run: as §4
H22 [18] = assay: Antimetastatic activity against mouse H22 cells xenografted in Kunming mouse assessed as decrease in lung metastasis focuses number at 5 mg/kg, iv administered on day 11 post-tumor injection for 7 days measured on day 18 by hematoxylin and eosin staining relative to vehicle treated control; format: functional, organism-based; design: dose 5 mg/kg
H22 [19] = assay: Antitumor activity against mouse H22 cells xenografted in Kunming mouse assessed as tumor growth inhibition at 5 mg/kg, iv administered on day 8 post-tumor injection for 7 days measured on day 16 relative to vehicle treated control; format: functional; settings: read-out: GI
How it was run: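 Male Kunming mice, 5 weeks, 18−22 g, injected sc with 2 × 10⁶ H22 cells. From day 8, randomized groups got caudal vein injection (0.2 or 5 mg/kg, or physiologic saline) for 7 consecutive days. On day 16 tumours excised and weighed; inhibitory rate (%) = [(A − B)/A] × 100 using mean tumour weights of control (A) and treated (B). Tumours formalin-fixed, H&E-stained.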

HepG2 [20] = assay: Cytotoxicity against human HepG2 cells assessed as cell nuclear shrinkage after 48 hrs by Hoechst 33342-based fluorescence-based high-content screening assay; format: functional; how it was run: as §4
Mus musculus [21] = assay: Toxicity in mouse H22 cells bearing Kunming mouse assessed pathological changes in kidney at 5 mg/kg, iv administered for 7 days measured on day 8 by hematoxylin and eosin staining relative to vehicle treated control; format: organism-based; design: dose 5 mg/kg, route intravenous; settings: in vivo, 168 h; how it was run: as §3
H22 [22] = assay: Antitumor activity against mouse H22 cells xenografted in Kunming mouse assessed as median survival time at 5 […], iv administered 24 hrs post-tumor injection for 7 days relative to vehicle treated control; format: functional; how it was run: as §6
Mus musculus [23] = assay: Toxicity in mouse H22 cells bearing Kunming mouse assessed pathological changes in liver at 5 mg/kg, iv administered for 7 days measured on day 8 by hematoxylin and eosin staining relative to vehicle treated control; format: organism-based; design: dose 5 mg/kg, route intravenous; settings: in vivo, 168 h; how it was run: as §3
H22 [24] = assay: Antimetastatic activity against mouse H22 cells xenografted in Kunming mouse assessed as tumor weight at 5 mg/kg, iv administered on day 11 post-tumor injection for 7 days measured on day 18 (reference value: 0.34 +/- 0.15 g); format: functional
MDA-MB-231 = assay: Cytotoxicity against human MDA-MB-231 cells after 48 hrs by MTT assay; format: functional, cell-based; settings: MDA-MB-231, 48 h; how it was run: as §5
HepG2 [25] = assay: Cytotoxicity against human HepG2 cells after 48 hrs by MTT assay; format: functional, cell-based; settings: HepG2, 48 h; how it was run: as §5

Compound: CN(C)CCN1C(=O)c2cccc3cc(N)cc(c23)C1=O [AMONAFIDE]
- Activity (Mus musculus [1]): Toxic
- Activity (Mus musculus [2]): Toxic
- Activity (H22 [3]): Active
- Activity (Mus musculus [4]): Toxic
- Activity (Mus musculus [5]): Non-toxic
- Activity (Mus musculus [6]): Non-toxic
- Activity (HepG2 [7]): Dose-dependent effect
- Activity (HepG2 [8]): Dose-dependent effect
- Activity (Mus musculus [9]): Non-toxic
- Activity (Mus musculus [10]): Toxic
- Activity (Mus musculus [11]): Toxic
- Activity (Mus musculus [12]): Non-toxic
- Activity (Mus musculus [13]): Toxic
- Activity (Mus musculus [14]): Toxic
- IC50 (HCT-116): 32 µM
- MST (H22 [15]): 18.9 days
- Activity (H22 [16]): Active
- IC50 (K562): 31.7 µM
- Activity (HepG2 [17]): Dose-dependent effect
- Activity (H22 [18]): Active
- inhibition in vivo at 5 mg/kg (H22 [19]): 44.7%
- Activity (HepG2 [20]): Dose-dependent effect
- Activity (Mus musculus [21]): Non-toxic
- Ratio (H22 [22]): 1.5
- Activity (Mus musculus [23]): Non-toxic
- Activity (H22 [24]): 0.29 g
- IC50 (MDA-MB-231): 42 µM
- IC50 (HepG2 [25]): 36 µM
